bCat nuc transl – modulators of beta-catenin nuclear translocation, primary screen, imaging, HeLa cells, immunofluorescence, high-content; nuclear translocation activity, % at 5 µM; 190,000 compounds, 0.3% hits;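 active means nuclear translocation activity above 50% at 5 µM, with a well cell count of 50 or more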;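 further: per-cell ratio of nuclear to cytoplasmic median beta-catenin stain intensity; plate controls were DMSO negative control for no effect and GSK-3 inhibitor IX positive control for full effect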
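Read-out: Nuclear/cytoplasmic beta-catenin signal ratio, % activation | Assay system: Human HeLa cell line | Times: 24 h compound exposure at 37°C, 5% CO2 | Signal: Fluorescence imaging of beta-catenin antibody stain plus DAPI | Dosing: 5 µM primary, 0.02–20 µM confirmation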
CHOP inhibitor – inhibitors of CHOP promoter induction, primary screen, cell-based, unfolded protein response, luciferase reporter | CHO-K1 CHOP-promoter luciferase, tunicamycin-induced, 15-18 h | inhibition, % at 10 µM | 220,000 compounds, 3.8% hits;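 active means compounds that reduced the stress-induced luciferase reporter signal by more than about 70% of percent inhibition, limit read from the data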;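 further: 0% = tunicamycin plus vehicle and 100% = wells without tunicamycin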
Autophagy mod – autophagy modulators in MEF cells, primary screen, imaging, high-content, MEF GFP-LC3; MEF GFP-LC3 puncta imaging; test concentration mostly 10 µM; calls only at 10 µM (by protocol); 190,000 compounds, 0.98% hits;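 active means percentage of spot-positive cells more than 3 SD above its plate mean, without a fluorescence outlier flag or 80% toxicity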;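 further: spot-positive cell cutoff set from DMSO-treated cells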
MT stabilizer – microtubule stabilizers in HeLa cells, primary screen, imaging, high-content imaging. AID 2205, 2009. % tubulin-high responders, % at 10 µM. 200,000 compounds, 0.83% hits. HeLa tubulin immunostaining HCS, 24 h; share of cells brighter than vehicle mean+2SD;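 active means plate Z-score above 3 for both tubulin-high and condensed-nucleus cell shares, with cell loss under 80%, at 10 µM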;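 further: anti alpha tubulin signal scored within the nucleus-defined area of each cell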
L major viab – Leishmania major promastigote growth inhibition, primary screen | Leishmania major promastigotes, resazurin fluorescence viability | inhibition, % at 10 µM | 200,000 compounds, 9% hits; in the data active means inhibition above about 50%;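 further: promastigotes grown with compound for 44 hours at 28 °C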
Dynein cargo inh – inhibitors of GR-EGFP nuclear translocation, primary screen, dynein cargo transport inhibitor project, imaging, high-content, 3617.4 mouse cells; test concentration mostly 20 µM; stimulated with dexamethasone, 1 µM; active compounds read low; z-score, hits read low; 220,000 compounds, 0.47% hits; AID 1381, 2008;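 active means plate z-score of nuclear minus cytoplasmic receptor signal below a set negative limit, without overly bright fluorescence or cell loss, cut at about -3.5 in these data, passing the limit was not always enough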;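 further: z-score of nuclear minus cytoplasmic ring GR-EGFP intensity difference per well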
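Medium: Induction medium lacking tetracycline, stripped serum | Probe or stimulus: 1.0 µM final dexamethasone stimulus | Schedule: 48 h induction, then 1 h compound, then 30 min agonist, 37 °C | Signal: Automated 10x imaging of fixed Hoechst-stained cells | Evaluation: Per-cell GR-EGFP intensity, nucleus versus surrounding cytoplasmic ring, well-averaged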
* = called active by the depositor; i = inactive; . = not tested or not shown; + = active, no number. A selection: hits, their analogues and other compounds. The true share with any hit is near 12%.

SMILES	bCat nuc transl	CHOP inhibitor	Autophagy mod	MT stabilizer	L major viab	Dynein cargo inh
Cc1ccccc1NC(=S)N1CCN(Cc2ccc3c(c2)OCO3)CC1	-0.3	-0.6	i	3.0	24.0	0.422
CCOc1cc(N(CC)CC)ccc1/C=C(/C#N)c1nc2ccccc2[nH]1	-1.4	27.2	+	11.8	79.9*	3.59
O=C(NCc1cn(-c2ccccc2)nc1-c1ccccc1)c1cc([N+](=O)[O-])cc([N+](=O)[O-])c1	.	6.3	i	3.4	100.1*	2.36
Cc1ccc(-n2nnnc2CSc2nnc(-c3ccc(O)cc3)o2)cc1	-2.9	47.7	i	3.3	12.2	0.404
O=c1[nH]n2c(=O)c3c([nH]c2c1N=Nc1cccc(Cl)c1)CCCC3	0.7	-6.8	i	5.3	-6.1	1.24
CC(C)C[C@H](NC(=O)OC(C)(C)C)c1nnc(SCc2ccccc2)o1	0.7	52.5	i	1.6	84.6*	0.0233
CCOc1cc(/C=N/Nc2nc(N3CCCCC3)nc(N3CCCCC3)n2)ccc1OC(=O)c1ccco1	.	-6.3	i	1.4	57.8*	-0.164
Cc1ccc(-n2nc(C)c3c2OC(N)=C(C#N)C3c2ccc(F)cc2)cc1 (centres undefined)	-2.1	82.8*	i	1.9	23.9	1.77
Cc1ccc2nc(SCc3ccc([N+](=O)[O-])cc3)nc(C)c2c1	-0.7	75.2*	i	3.0	-3.6	0.124
Cc1cc(C(=O)Cn2nc(C(=O)O)c3ccccc3c2=O)c(C)n1CCc1ccc(Cl)cc1	-1.6	26.2	i	2.8	29.6	0.19
CSCCC(NC(=O)c1ccoc1C)C(=O)O (centres undefined)	2.7	7.7	i	2.9	65.2*	-1.53
N#Cc1ccc(-c2ccc(F)cc2)nc1SCC(=O)Nc1sc2c(c1C#N)CCC2	-2.1	43.9	i	9.3	-4.5	0.021
Cc1ccc(Cl)cc1NC(=S)N(Cc1cccnc1)Cc1ccccc1Cl	-1.5	18.0	i	3.1	98.6*	0.164
CCCCCOC(=O)c1ccc(NC(=O)c2ccco2)cc1	.	82.3*	i	3.9	-2.0	-0.572
Cc1cc(C(=O)NNC(=S)Nc2ccccc2)nn1C	0.5	-26.4	i	3.1	-5.7	0.155
Cc1ccc2cc(CN(Cc3ccco3)S(=O)(=O)c3c(C)ccc4nsnc34)c(=O)[nH]c2c1	-0.4	-3.0	i	5.4	23.5	0.165
Cc1cccc(C(C)(C)C)c1OCCOCCN1CCCC1	-6.6	1.8	i	2.8	49.6	-0.283
CCCCc1c(C)c2ccc(OC)c(/C(C)=N\O)c2oc1=O	0.1	-4.1	i	3.4	23.4	-0.195
CCC(C)(C)C(=O)Nc1cc([N+](=O)[O-])ccc1Cl	1.0	5.9	i	3.2	-3.4	1.78
O=C(Nc1nnc(-c2ccco2)o1)c1ccc([N+](=O)[O-])s1	-0.5	-22.3	i	2.3	19.8	-0.582
COc1ccc(CN2CCC(N3CCC(C(=O)N4CCOCC4)CC3)CC2)c(F)c1	1.1	35.7	i	3.3	78.0*	-0.299
O=C(c1ccc(Cl)cc1)c1oc2ccccc2c1CS(=O)c1ccccc1 (centres undefined)	1.2	56.5	i	3.1	8.5	0.223
CCOc1cc(-c2c(C#N)c(N)nc3c2CCCC3C)ccc1O (centres undefined)	.	56.0	i	22.5*	46.0	-0.412
CC(=O)OCc1c(C(F)(F)F)nn(C)c1Oc1cccc(C(F)(F)F)c1	0.0	75.4*	i	1.4	-3.2	-0.316
CC(C)n1c(SCCCc2ccccc2)nc2c1c(=O)[nH]c(=O)n2C	0.3	97.0*	.	3.9	-5.8	-0.754
SMILES	bCat nuc transl	CHOP inhibitor	Autophagy mod	MT stabilizer	L major viab	Dynein cargo inh
CN(C)S(=O)(=O)c1cccc(NC(=O)CSc2nc3ccccc3n2-c2ccccc2)c1	-1.9	53.0	i	5.1	8.8	1.63
CCN(CC)S(=O)(=O)c1cc(-c2nn(C)c(=O)c3ccccc23)ccc1C	-1.8	-8.9	i	0.4	87.1*	0.0986
CC1=Nc2ccccc2/C1=C\c1sc(Nc2ccc(C)cc2)nc1O	40.2	-33.3	i	8.5	73.2*	1.71
N#Cc1cc2ccccc2nc1N	-1.9	-6.1	+	4.0	-2.6	-0.0622
COc1cc(Cl)c(C)cc1NC(=O)c1ccc(NS(=O)(=O)c2ccc(F)c(F)c2)cc1	-2.4	78.7*	i	2.2	9.8	-0.88
O=C(NNC(=O)c1c(F)cccc1F)c1ccccc1-n1cccc1	-2.6	14.2	i	4.2	-2.4	0.229
O=C1CN(c2ccc(Cl)cc2)C(=O)CN1NC(=S)Nc1ccc(Cl)cc1	4.0	18.3	i	3.0	-2.5	-0.4
O=C(Nc1ccc(Cc2ccncc2)cc1)c1ccc(S(=O)(=O)N2CCCC2)cc1	-2.8	17.3	i	1.7	98.7*	-0.49
CCOC(=O)c1c(C)n(-c2ccc(C)cc2)c2c(CC(C)=O)c(Br)c(OC)c(O)c12	-1.9	4.7	i	2.1	-0.7	-0.533
COC(=O)[C@@H]1[C@@H](C#N)C2(c3ccccc3-c3ccccc32)N(c2ccc(Cl)cc2)N1C#N	10.7	82.0*	i	3.6	-1.5	-0.48
Oc1ccc(N=C/C=C/c2cccc(Br)c2)cc1-c1nc2ccccc2s1	-1.4	-3.9	i	3.8	-3.5	-0.377
CCOc1ccccc1NC(=O)Cn1nnc(C(=O)Nc2ccccc2Cl)c1N	0.4	72.8*	i	5.1	-0.5	-0.183
CC1CCCN(CC(O)COc2ccc(Cl)cc2)C1 (centres undefined)	-2.0	-15.1	i	7.9	91.2*	0.034
O=C(C1=C[C@@H](c2ccc(Br)cc2)C[C@@H](OCc2ccc(CO)cc2)O1)N1CCN(Cc2ccc3c(c2)OCO3)CC1	-2.5	5.5	i	9.4	56.4*	-0.684
CC(C)[C@H](NC(=O)c1ccccc1)C(=O)OCC(=O)NCc1ccc(F)cc1	1.2	4.0	i	3.2	-4.7	0.159
Cc1ccccc1C([O-])=Nc1ccc[n+](-c2nc3ccccc3nc2NS(=O)(=O)c2ccccc2)c1	-1.5	4.2	.	.	.	0.164
CCOC(=O)N1CCN(c2cc(=O)n(-c3ccc(Br)cc3)c(=O)[nH]2)CC1	1.9	0.7	i	1.6	-5.5	-0.587
NC(=O)CN1CCN(C2CC(=O)N(CCc3ccccc3)C2=O)CC1 (centres undefined)	-0.2	1.5	i	2.4	-7.2	-0.455
Cc1cc2c(c(SCC(=O)NCCc3ccccc3)n1)C(=O)OC2	-3.4	10.1	i	3.3	-7.8	-0.915
